From PubChem
KCNK9 inh-1 = blocks the human KCNK9 two-pore domain potassium channel; Q9NPC2; HEK293 KCNK9, FluxOR thallium flux fluorescence; active compounds read low; B-score at 10 µM; actives 1.2% (n = 310,000); AID 488922;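 active means ratio B-score over 3 SD below the library mean, with starting fluorescence within 5 SD of its mean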;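 further: negative B-score means less thallium flux so channel inhibition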
KCNQ1 act = potentiates or activates the human KCNQ1 potassium channel; P51787; CHO-K1 KCNQ1, thallium flux FluxOR fluorescence; active compounds read high; B-score at 10 µM; actives 0.35% (n = 310,000); AID 2648;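 active means fluorescence ratio B-score, a plate-corrected score, at least three library SD, with initial intensity B-score within 5 SD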
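Material: CHO-K1 cells stably expressing KCNQ1. Medium: assay buffer for compound exposure, DMSO matched across wells. Reagent: K+/Tl+ depolarizing stimulus. Compound dosing: single-concentration screen. Times: 37 °C overnight plating, 90-min dark dye load, 20-min compound pretreatment. Technique: FluxOR Tl+ flux fluorescence.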
KCNQ1 block = inhibitors of human KCNQ1 potassium channel; CHO-K1 KCNQ1, FluxOR thallium flux fluorescence; active compounds read high; B-score at 10 µM; actives 1.3% (n = 310,000); AID 2642;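 active means compounds whose thallium flux B-score, printed positive for inhibition, exceeds three library SD while starting fluorescence stays within three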;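 further: channel opened by potassium depolarization with thallium stimulus after 20 min compound exposure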
Kir21 inh = blocks the mouse Kir2.1 inward-rectifier potassium channel. P35561. B-score at 10 µM. actives 0.85% (n = 310,000). AID 1672. HEK293-Kir2.1, FluxOR thallium flux fluorescence; active compounds read low;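 active means fluorescence ratio B-score at or below minus 3 SD of library scores, with starting-brightness B-score within 2 SD, cut at about -4.2 in these data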;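 further: channel flux triggered by added potassium and thallium sulfate stimulus; B-score of peak minus minimum fluorescence over baseline after thallium stimulus; more negative B-score means stronger Kir2.1 block with less thallium influx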
Target sequence (P35561 whole entry, looked up): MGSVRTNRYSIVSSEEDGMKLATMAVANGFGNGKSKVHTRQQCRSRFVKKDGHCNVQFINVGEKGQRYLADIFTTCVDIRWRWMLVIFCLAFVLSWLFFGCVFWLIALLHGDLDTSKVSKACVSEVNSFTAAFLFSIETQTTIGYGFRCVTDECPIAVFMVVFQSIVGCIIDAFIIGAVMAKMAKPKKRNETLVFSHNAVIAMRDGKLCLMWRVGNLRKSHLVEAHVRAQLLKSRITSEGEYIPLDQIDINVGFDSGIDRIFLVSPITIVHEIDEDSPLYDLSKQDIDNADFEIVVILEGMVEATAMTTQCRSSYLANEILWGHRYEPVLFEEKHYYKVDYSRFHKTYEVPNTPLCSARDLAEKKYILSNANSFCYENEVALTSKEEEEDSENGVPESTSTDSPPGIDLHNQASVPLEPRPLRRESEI
KCNK3 inh = human KCNK3 channel inhibition, primary screen | CHO-KCNK3 thallium flux, FluxOR fluorescence; active compounds read low | B-score at 10 µM | O14649 | actives 0.84% (n = 340,000);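 active means B-score under library mean minus 4 SD, starting fluorescence ratio at most library mean plus 5 SD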;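 further: more negative B-score means stronger inhibition of thallium flux through KCNK3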
hERG protect = compounds protecting human hERG from proarrhythmic drug block. CHO-hERG, FluxOR thallium flux, dofetilide IC70 present. actives 0.51% (n = 310,000). activation (rescue from dofetilide block), less the hit threshold, % at 10 µM;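 active means activation above the mean of controls blocked by dofetilide plus 5 SD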;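 further: thallium influx through hERG after potassium depolarization seen as dye fluorescence rise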
hERG inh = hERG (human) inhibition as Kir2.1 counter-screen. shares compounds with Kir21 inh. hERG-expressing cells, thallium flux. inhibition, % at 10 µM. actives 20% (n = 320);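 further: host cells are CHO cells stably expressing hERG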
KCNK9 inh-2 = selectivity of Kir2.1 inhibitors: effect on human KCNK9; inhibition, % at 10 µM; shares compounds with Kir21 inh; KCNK9-expressing cells, ion flux inhibition; actives 5% (n = 320)
Kir2-1 patch inh = inhibitors of mouse Kir2.1 potassium channel. shares compounds with Kir21 inh. Kir2.1 cells, automated patch-clamp current inhibition. inhibition, % at 25 µM. actives 71% (n = 320). AID 463252
The depositor's hits bear a star; i = inactive; nt = no result shown. Shown are actives, neighbours in structure and some others; about 3.8% of the full set was active somewhere. Unless noted, how the calls were made is not given here.

SMILES	KCNK9 inh-1	KCNQ1 act	KCNQ1 block	Kir21 inh	KCNK3 inh	hERG protect	hERG inh	KCNK9 inh-2	Kir2-1 patch inh
COc1ccc(C(=O)CN2Cc3ccccc3C2=N)cc1	i	i	i	-10.7*	i	-3.4	65.0%*	i	i
CCCCN(CCCC)S(=O)(=O)c1ccc(SCC(=O)OCC)c([N+](=O)[O-])c1	i	i	i	-0.54	i	-4.2	nt	nt	nt
Cc1ccccc1NC(=O)CSCc1cc(=O)n2ccsc2n1	i	i	i	-0.03	i	-3.5	nt	nt	nt
O=[N+]([O-])c1cccc(S(=O)(=O)NCC2CC3CCC2C3)c1 (centres undefined)	i	i	i	0.1	i	-5.2	nt	nt	nt
CC(OC(=O)c1cccc(-n2cnnn2)c1)C(=O)Nc1cccc(Cl)c1 (centres undefined)	i	i	i	4.44	i	-12.3	i	i	i
CCOC(=O)c1[nH]c(C=O)c(C(=O)OCC)c1C	i	13*	i	0.89	i	4.9*	nt	nt	nt
Cc1ccc2nc(Cl)c(CNCc3ccccc3)cc2c1	i	i	i	-11.7*	i	-9.2	i	i	i
CN(CC(=O)Nc1ccccc1Cl)C(=O)COC(=O)c1ccccc1[N+](=O)[O-]	i	i	i	1.43	i	-10.9	nt	nt	nt
O=[N+]([O-])c1ccc(Sc2nccn2Cc2ccccc2)c([N+](=O)[O-])c1	i	i	i	-7.19*	i	-5.8	i	i	34.7%*
Cc1nc(SCCc2nc3ccccc3[nH]2)c2oc3ccccc3c2n1	nt	nt	nt	nt	i	nt	nt	nt	nt
Cc1ccccc1OCCSc1nnc(C)n1-c1ccccc1	i	i	i	-6.66*	i	-5.9	i	i	53.8%*
CC(CCc1ccc(O)cc1)NC1c2ccccc2-c2ccccc21 (centres undefined)	i	i	i	-14.5*	i	-5.5	60.0%*	i	i
Cc1ccc(C(CCNC(C)c2cccs2)c2ccco2)cc1 (centres undefined)	i	i	i	-8.39*	i	-6.6	62.0%*	i	i
Cc1ccc(/C=N/NC(=O)CSc2nc3ccccc3n2Cc2ccccc2)o1	i	i	i	-0.02	i	-11.8	nt	nt	nt
CC(C)CCN(Cc1ccco1)S(=O)(=O)c1csc(C(N)=O)c1	i	i	i	-8.19*	i	-13.0	i	i	21.6%*
Cc1nnc(-c2ccc(N3CCOCC3)c([N+](=O)[O-])c2)o1	nt	nt	nt	nt	i	nt	nt	nt	nt
COc1cccc(C(=O)NCC(=O)N2CCN(c3ccc(C(F)(F)F)cn3)CC2)c1	nt	nt	nt	nt	i	nt	nt	nt	nt
COc1ccccc1OCC(=O)/C=C1/N(C)c2ccccc2C1(C)C	i	i	i	-1.99	i	-22.5	nt	nt	nt
CCc1nc(C)cn1S(=O)(=O)c1ccc(Cl)c(Cl)c1Cl	i	i	i	-2.46	i	-17.2	nt	nt	nt
CN(C)CCNC(=O)/C(=C/c1ccc(-c2ccc(Cl)cc2)o1)NC(=O)c1ccccc1	i	i	i	-1.64	i	-24.9	nt	nt	nt
COC(=O)Cn1c2c(c3cc(C)ccc31)CCCC2NC(C)c1ccccc1 (centres undefined)	i	i	i	-1.81	i	4.9*	nt	nt	nt
COc1ccc(CC(=O)Nc2cc(S(=O)(=O)Nc3ccc(OC)cc3)ccc2OC)cc1	nt	nt	nt	nt	i	nt	nt	nt	nt
CC(NCCC(Cc1ccccc1)c1ccco1)c1ccccc1 (centres undefined)	i	i	i	-13.9*	i	-21.7	i	i	i
COc1ccc2ncc(S(=O)(=O)c3ccccc3)c(N3CCN(c4ccccc4)CC3)c2c1	i	i	i	0.56	i	-5.3	nt	nt	nt
